Activity calls are given as the source filed them. The rule behind the calls is not given here.
Columns and labels:
[1] = Neurotoxicity in Sprague-Dawley rat at 30 mg/kg, po measured after 2 hr by rotarod test; format: toxicity, organism-based; conditions: in vivo
Procedure, shortened: (§1)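 Rats given one oral dose of 30 mg/kg and tested on the rotarod at 0.25, 0.5, 1, 2, 4 and 6 h.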

[2] = Neurotoxicity in Sprague-Dawley rat at 30 mg/kg, po measured after 1 hr by rotarod test; format: toxicity, organism-based; conditions: in vivo; procedure, shortened: as §1
[3] = Neurotoxicity in Sprague-Dawley rat at 30 mg/kg, po measured after 30 mins by rotarod test; format: toxicity, organism-based; conditions: in vivo, 0.5 h; procedure, shortened: as §1
[4] = Neurotoxicity in Sprague-Dawley rat at 30 mg/kg, po measured after 15 mins by rotarod test; format: toxicity, organism-based; conditions: in vivo, 0.25 h; procedure, shortened: as §1
[5] = system: Mus musculus; test: Anticonvulsant activity in ip dosed CD1 mouse assessed as protection against 50 mA current-induced seizure and measured after 4 hrs by maximal electroshock seizure test; format: functional; conditions: read-out: MED
Procedure, shortened: (§2)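 Mice were screened after intraperitoneal doses of 30, 100 and 300 mg/kg in the maximal electroshock and subcutaneous pentylenetetrazole tests, examined at 0.5 and 4 h. The value recorded is the minimum dose showing activity. No activity up to 300 mg/kg is scored as absent.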

[6] = system: Mus musculus; test: Anticonvulsant activity in ip dosed CD1 mouse assessed as time to peak effect on protection against 50 mA current-induced seizures; format: functional
Procedure, shortened: (§3)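 Median effective doses were quantified in the maximal electroshock, subcutaneous pentylenetetrazole and 6 Hz tests after intraperitoneal dosing in mice or oral dosing in rats, at the time of peak effect. ED50 values are reported with ranges in parentheses.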

[7] = system: Mus musculus; test: Anticonvulsant activity in ip dosed CD1 mouse assessed as time to peak effect on protection against 32 mA current-induced seizure by 6 Hz psychomotor seizure test; format: functional; procedure, shortened: as §3
[8] = system: Rattus norvegicus; test: Anticonvulsant activity in po dosed Sprague-Dawley rat assessed as time to peak effect on protection against 32 mA current-induced seizure by 6 Hz psychomotor seizure test; format: functional
[9] = Neurotoxicity in po dosed Sprague-Dawley rat assessed as time to peak effect by rotarod test; format: toxicity, organism-based; conditions: in vivo
[10] = system: Rattus norvegicus; test: Anticonvulsant activity in po dosed Sprague-Dawley rat assessed as protection against subcutaneous pentylenetetrazole-induced seizures; format: functional
[11] = system: Mus musculus; test: Anticonvulsant activity in ip dosed CD1 mouse assessed as protection against 32 mA current-induced seizure by 6 Hz psychomotor seizure test; format: functional; procedure, shortened: as §3
[12] = Neurotoxicity in ip dosed CD1 mouse model by rotarod test; format: toxicity, organism-based; conditions: in vivo
[13] = Neurotoxicity in po dosed Sprague-Dawley rat model by rotarod test; format: toxicity, organism-based; conditions: in vivo
Procedure, shortened: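 Rats dosed orally; neurotoxicity scored on the rotarod. Screening used a fixed 30 mg/kg, with animals checked at 0.25, 0.5, 1, 2, 4 and 6 h; the reading is the number of four rats showing neurotoxicity. In quantitative runs, a median toxic dose (TD50, mg/kg) was determined after oral dosing at the time of peak effect.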

[14] = Protection index, ratio of TD50 for neurotoxicity in po dosed Sprague-Dawley rat by rotarod test to ED50 for anticonvulsant activity in po dosed Sprague-Dawley rat by maximal electroshock seizure test; format: toxicity, organism-based; conditions: in vivo, read-out: Ratio TD50/ED50
[15] = Protection index, ratio of TD50 for neurotoxicity in ip dosed CD1 mouse by rotarod test to ED50 for anticonvulsant activity in ip dosed CD1 mouse by maximal electroshock seizure test; format: toxicity, organism-based; conditions: in vivo, read-out: Ratio TD50/ED50
[16] = Protection index, ratio of TD50 for neurotoxicity in ip dosed CD1 mouse by rotarod test to ED50 for anticonvulsant activity in CD1 mouse by 6 Hz psychomotor seizure test; format: toxicity, organism-based; conditions: in vivo, read-out: Ratio TD50/ED50
[17] = system: Mus musculus; test: […] in CD1 mouse model assessed as formalin-induced nociception by measuring AUC during acute phase at 11 mg/kg, ip measured for 5 mins by formalin test relative to control; format: functional
[18] = system: Mus musculus; test: Anti-inflammatory activity in CD1 mouse model assessed as formalin-induced nociception by measuring AUC during inflammatory phase at 11 mg/kg, ip measured for 5 mins by formalin test relative to control; format: functional
[19] = system: Mus musculus; test: Antiallodynic activity in CD1 mouse assessed as reduction in oxaliplatin-induced neuropathic pain in early phase by measuring paw withdrawal force at 11 mg/kg, ip measured after 3 hrs by Von Frey test relative to untreated control; format: functional; parameters: scale not given: the % may be the effect or the level left
[20] = system: Mus musculus; test: Antiallodynic activity in CD1 mouse assessed as reduction in oxaliplatin-induced neuropathic pain in late phase by measuring paw withdrawal force at 11 mg/kg, ip measured after 7 days by Von Frey test relative to untreated control; format: functional; parameters: scale not given: the % may be the effect or the level left
[21] = system: Mus musculus; test: Anticonvulsant activity in CD1 mouse assessed as protection against subcutaneous pentylenetetrazole-induced seizures at 300 mg/kg, ip and measured after 4 hrs; format: functional, organism-based; procedure, shortened: as §2
[22] = Neurotoxicity in CD1 mouse at 100 mg/kg, ip and measured after 0.5 to 4 hrs by rotarod test; format: toxicity, organism-based; conditions: in vivo
Procedure, shortened: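 Rotarod neurotoxicity screen in mice after intraperitoneal dosing. For the 6 Hz series the count is mice out of four showing neurotoxicity, scored as inability to grasp the rotarod or muscle spasms, at 0.25–4 h. For the initial screen the minimum toxic dose is taken from 30, 100 and 300 mg/kg at 0.5 and 4 h.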

[23] = system: Mus musculus; test: Potency index, ratio of phenytoin ED50 to compound ED50 for anticonvulsant activity in ip dosed CD1 mouse by 6 Hz psychomotor seizure test; format: functional
[24] = Neurotoxicity in CD1 mouse at 50 mg/kg, ip measured after 1 hr by rotarod test; conditions: in vivo
[25] = Neurotoxicity in CD1 mouse at 25 mg/kg, ip measured after 1 hr by rotarod test; conditions: in vivo
[26] = Neurotoxicity in CD1 mouse at 50 mg/kg, ip measured after 30 mins by rotarod test; conditions: in vivo, 0.5 h
[27] = Neurotoxicity in CD1 mouse at 25 mg/kg, ip measured after 15 mins by rotarod test; conditions: in vivo, 0.25 h
[28] = Neurotoxicity in CD1 mouse at 25 mg/kg, ip measured after 30 mins by rotarod test; conditions: in vivo, 0.5 h
[29] = system: Mus musculus; test: Anticonvulsant activity in CD1 mouse assessed as protection against 32 mA current-induced seizure at 25 mg/kg, ip measured after 1 hr by 6 Hz psychomotor seizure test
[30] = system: Mus musculus; test: Anticonvulsant activity in CD1 mouse assessed as protection against 32 mA current-induced seizure at 25 mg/kg, ip measured after 2 hrs by 6 Hz psychomotor seizure test
[31] = system: Mus musculus; test: Anticonvulsant activity in CD1 mouse assessed as protection against 32 mA current-induced seizure at 50 mg/kg, ip measured after 15 mins by 6 Hz psychomotor seizure test
[32] = system: Mus musculus; test: Anticonvulsant activity in CD1 mouse assessed as protection against 32 mA current-induced seizure at 50 mg/kg, ip measured after 30 mins by 6 Hz psychomotor seizure test
[33] = system: Mus musculus; test: Anticonvulsant activity in CD1 mouse assessed as protection against 32 mA current-induced seizure at 100 mg/kg, ip measured after 30 mins by 6 Hz psychomotor seizure test

Question: Which results are given for `CN1CCN(CN2C(=O)NC(c3ccccc3)(c3ccccc3)C2=O)CC1`?
Answer: Activity [1]: Non-Toxic; Activity [2]: Non-Toxic; Activity [3]: Non-Toxic; Activity [4]: Non-Toxic; minimal effective dose [5]: 10 mg/kg; Time [6]: 4 h; Time [7]: 1 h; Time [8]: 2 h; Time [9]: 2 h; ED50 [10]: > 250 mg/kg; ED50 [11]: 12.2 mg/kg; TD50 [12]: 75.5 mg/kg; TD50 [13]: > 500 mg/kg; selectivity ratio [14]: > 13; selectivity ratio [15]: 6.78; selectivity ratio [16]: 6.19; Activity [17]: 67.52%; Activity [18]: 90.3%; Activity [19]: 53%; Activity [20]: 61%; Activity [21]: inactive; Activity [22]: Toxic; Ratio ED50 [23]: 5; Activity [24]: Non-Toxic; Activity [25]: Non-Toxic; Activity [26]: Non-Toxic; Activity [27]: Non-Toxic; Activity [28]: Non-Toxic; Activity [29]: Active; Activity [30]: inactive; Activity [31]: Active; Activity [32]: Active; Activity [33]: Active

— ChEMBL document CHEMBL4346727, “Synthesis and pharmacological evaluation of novel N-Mannich bases derived from 5,5-diphenyl and 5,5-di(propan-2-yl)imidazolidine-2,4-dione core” (Bioorg Med Chem Lett, 2019)
